Experiments:
healthy male subjects [1] = test: Orthostatic hypotension; type: in vivo, human
NMDA receptor = test: In vitro binding affinity, NMDA receptor; conditions: read-out: Ki, NMDA receptor; preclinical in vitro panel
healthy male subjects [2] = test: NeuroCart body sway; type: in vivo, human; conditions: 12-hour post-dose period
Procedure, shortened: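 Single-dose, placebo-controlled study in fasted healthy men, tested twice pre-dose and at 0.5–10 h post-dose. Anteroposterior sway was recorded with eyes closed using a Wright-type ataxiameter. Movements over 2 min were integrated and expressed in mm. Values were ln-transformed, and change from baseline over 12 h was analysed by MMRM against pooled placebo, baseline as covariate, then back-transformed.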

dogs = test: Preclinical dog cardiovascular study; type: in vivo; conditions: any dose
[3] = Pharmacokinetics, first-in-human single ascending dose study; type: in vivo; conditions: n = 8
Procedure, shortened: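 Healthy men received a single fasted dose of 3–200 mg, with 8 on active drug per cohort. Plasma was sampled pre-dose and at 0.25–36 h. Drug was quantified by validated LC–MS/MS (LLOQ 1.00 ng/mL). Cmax, tmax, t1/2, AUClast and AUC∞ were calculated by noncompartmental analysis using actual elapsed sampling times.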

healthy male subjects [4] = test: NeuroCart adaptive tracking; type: in vivo, human; conditions: 12-hour post-dose period
Procedure, shortened: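 Fasted healthy men received a single dose or placebo capsule. Testing was done in a quiet, dim room, one subject at a time, after training at screening. Runs were twice pre-dose and at 0.5–10 h post-dose. The read-out was mean circle speed as % of maximum over 3.5 min. Change from baseline over 12 h was analysed by MMRM against pooled placebo, with baseline as covariate.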

**Q.** What does the source list for `CN1CCC23CCCCC2C1Cc1ccc(C(N)=O)cc13` (stereo not drawn) [ALKS 7119, (9α, 13α)‐17‐methylmorphinan‐3‐carboxamide]?
**A.** Incidence of orthostatic hypotension (healthy male subjects [1]; 200 mg dosing group, three subjects): 37.5%; Incidence of orthostatic hypotension (healthy male subjects [1]; all ALKS 7119 dose groups (placebo 15%)): 17.5%; Ki (NMDA receptor): 7.44 µM; Body sway, LSM CFB (healthy male subjects [2]; 3 mg single oral dose): −0.14 LOG mm; Body sway, LSM CFB (healthy male subjects [2]; 10 mg single oral dose): 0.16 LOG mm; Body sway, LSM CFB (healthy male subjects [2]; 25 mg single oral dose): −0.03 LOG mm; Body sway, LSM CFB (healthy male subjects [2]; 50 mg single oral dose): 0.12 LOG mm; Body sway, LSM CFB (healthy male subjects [2]; 75 mg single oral dose): −0.06 LOG mm; Body sway, LSM CFB (healthy male subjects [2]; 100 mg single oral dose): 0.08 LOG mm; QT intervals (dogs): No changes in QT intervals; AUC infinite/dose ([3]; 3 mg single oral dose): 33.34; AUClast, mean (SD) ([3]; 3 mg single oral dose): 85.88 (25.56) hr*ng/ml; AUClast, range ([3]; 3 mg single oral dose): 57.37 to 129.02 ng·h/mL; AUC∞, mean (SD) ([3]; 3 mg single oral dose): 100.03 (25.04) hr*ng/ml; AUC∞, range ([3]; 3 mg single oral dose): 73.65 to 140.04 ng·h/mL; Cmax, mean (SD) ([3]; 3 mg single oral dose): 8.33 (2.78) ng/ml; Cmax, range ([3]; 3 mg single oral dose): 5.87 to 13.20 ng/mL; Cmax/dose ([3]; 3 mg single oral dose): 2.78; t1/2, mean (SD) ([3]; 3 mg single oral dose): 6.98(1.16) h; t1/2, range ([3]; 3 mg single oral dose): 5.20 to 8.77 h; tmax, median ([3]; 3 mg single oral dose): 2.02 h; tmax, range ([3]; 3 mg single oral dose): 2.00 to 4.15 h; AUC infinite/dose ([3]; 10 mg single oral dose): 29.54; AUClast, mean (SD) ([3]; 10 mg single oral dose): 272.60 (35.69) hr*ng/ml; AUClast, range ([3]; 10 mg single oral dose): 198.45 to 321.20 ng·h/mL; AUC∞, mean (SD) ([3]; 10 mg single oral dose): 295.38 (32.29) hr*ng/ml; AUC∞, range ([3]; 10 mg single oral dose): 233.76 to 338.34 ng·h/mL; Cmax, mean (SD) ([3]; 10 mg single oral dose): 25.33 (3.91) ng/ml; Cmax, range ([3]; 10 mg single oral dose): 20.40 to 32.30 ng/mL; Cmax/dose ([3]; 10 mg single oral dose): 2.53; t1/2, mean (SD) ([3]; 10 mg single oral dose): 8.51 (0.89) h; t1/2, range ([3]; 10 mg single oral dose): 7.01 to 9.45 h; tmax, median ([3]; 10 mg single oral dose): 2.00 h; tmax, range ([3]; 10 mg single oral dose): 1.00 to 2.00 h; AUC infinite/dose ([3]; 25 mg single oral dose): 29.25; AUClast, mean (SD) ([3]; 25 mg single oral dose): 703.56 (89.80) hr*ng/ml; AUClast, range ([3]; 25 mg single oral dose): 608.46 to 864.96 ng·h/mL; AUC∞, mean (SD) ([3]; 25 mg single oral dose): 731.29 (87.27) hr*ng/ml; AUC∞, range ([3]; 25 mg single oral dose): 640.06 to 883.94 ng·h/mL; Cmax, mean (SD) ([3]; 25 mg single oral dose): 74.51 (16.19) ng/ml; Cmax, range ([3]; 25 mg single oral dose): 51.00 to 93.00 ng/mL; Cmax/dose ([3]; 25 mg single oral dose): 2.98; t1/2, mean (SD) ([3]; 25 mg single oral dose): 7.81 (0.83) h; t1/2, range ([3]; 25 mg single oral dose): 6.78 to 9.41 h; tmax, median ([3]; 25 mg single oral dose): 1.00 h; tmax, range ([3]; 25 mg single oral dose): 1.00 to 2.00 h; AUC infinite/dose ([3]; 50 mg single oral dose): 30.94; AUClast, mean (SD) ([3]; 50 mg single oral dose): 1473.57 (203.53) hr*ng/ml; AUClast, range ([3]; 50 mg single oral dose): 1234.86 to 1780.97 ng·h/mL; AUC∞, mean (SD) ([3]; 50 mg single oral dose): 1547.06 (196.89) hr*ng/ml; AUC∞, range ([3]; 50 mg single oral dose): 1277.55 to 1828.84 ng·h/mL; Cmax, mean (SD) ([3]; 50 mg single oral dose): 140.00 (32.44) ng/ml; Cmax, range ([3]; 50 mg single oral dose): 103.00 to 190.00 ng/mL; Cmax/dose ([3]; 50 mg single oral dose): 2.80; t1/2, mean (SD) ([3]; 50 mg single oral dose): 7.81 (0.69) h; t1/2, range ([3]; 50 mg single oral dose): 6.99 to 8.68 h; tmax, median ([3]; 50 mg single oral dose): 1.53 h; tmax, range ([3]; 50 mg single oral dose): 1.00 to 4.00 h; AUC infinite/dose ([3]; 75 mg single oral dose): 33.98; AUClast, mean (SD) ([3]; 75 mg single oral dose): 2406.33 (373.64) hr*ng/ml; AUClast, range ([3]; 75 mg single oral dose): 1732.82 to 2969.47 ng·h/mL; AUC∞, mean (SD) ([3]; 75 mg single oral dose): 2548.51 (468.23) hr*ng/ml; AUC∞, range ([3]; 75 mg single oral dose): 1772.06 to 3367.86 ng·h/mL; Cmax, mean (SD) ([3]; 75 mg single oral dose): 225.50 (40.59) ng/ml; Cmax, range ([3]; 75 mg single oral dose): 190.00 to 302.00 ng/mL; Cmax/dose ([3]; 75 mg single oral dose): 3.01; t1/2, mean (SD) ([3]; 75 mg single oral dose): 8.42 (1.63) h; t1/2, range ([3]; 75 mg single oral dose): 6.84 to 12.01 h; tmax, median ([3]; 75 mg single oral dose): 1.50 h; tmax, range ([3]; 75 mg single oral dose): 0.50 to 4.00 h; AUC infinite/dose ([3]; 100 mg single oral dose): 31.36; AUClast, mean (SD) ([3]; 100 mg single oral dose): 3027.23 (600.53) hr*ng/ml; AUClast, range ([3]; 100 mg single oral dose): 2340.29 to 4326.23 ng·h/mL; AUC∞, mean (SD) ([3]; 100 mg single oral dose): 3136.45 (634.60) hr*ng/ml; AUC∞, range ([3]; 100 mg single oral dose): 2418.74 to 4525.46 ng·h/mL; Cmax, mean (SD) ([3]; 100 mg single oral dose): 307.63 (75.28) ng/ml; Cmax, range ([3]; 100 mg single oral dose): 224.00 to 465.00 ng/mL; Cmax/dose ([3]; 100 mg single oral dose): 3.08; t1/2, mean (SD) ([3]; 100 mg single oral dose): 7.63 (0.93) h; t1/2, range ([3]; 100 mg single oral dose): 6.36 to 8.84 h; tmax, median ([3]; 100 mg single oral dose): 1.50 h; tmax, range ([3]; 100 mg single oral dose): 1.00 to 4.08 h; AUC infinite/dose ([3]; 125 mg single oral dose): 33.50; AUClast, mean (SD) ([3]; 125 mg single oral dose): 4059.17 (809.98) hr*ng/ml; AUClast, range ([3]; 125 mg single oral dose): 3120.58 to 5579.28 ng·h/mL; AUC∞, mean (SD) ([3]; 125 mg single oral dose): 4187.59 (840.18) hr*ng/ml; AUC∞, range ([3]; 125 mg single oral dose): 3188.91 to 5732.16 ng·h/mL; Cmax, range ([3]; 125 mg single oral dose): 315.00 to 745.00 ng/mL; Cmax/dose ([3]; 125 mg single oral dose): 3.58; t1/2, mean (SD) ([3]; 125 mg single oral dose): 7.26 (0.99) h; t1/2, range ([3]; 125 mg single oral dose): 6.06 to 8.72 h; tmax, median ([3]; 125 mg single oral dose): 2.00 h; tmax, range ([3]; 125 mg single oral dose): 2.00 to 4.00 h; AUC infinite/dose ([3]; 150 mg single oral dose): 30.22; AUClast, mean (SD) ([3]; 150 mg single oral dose): 4361.53 (782.96) hr*ng/ml; AUClast, range ([3]; 150 mg single oral dose): 3622.31 to 6015.06 ng·h/mL; AUC∞, mean (SD) ([3]; 150 mg single oral dose): 4533.66 (862.77) hr*ng/ml; AUC∞, range ([3]; 150 mg single oral dose): 3790.65 to 6362.63 ng·h/mL; Cmax, mean (SD) ([3]; 150 mg single oral dose): 413.38 (65.38) ng/ml; Cmax, range ([3]; 150 mg single oral dose): 314.00 to 540.00 ng/mL; Cmax/dose ([3]; 150 mg single oral dose): 2.76; t1/2, mean (SD) ([3]; 150 mg single oral dose): 7.53 (0.88) h; t1/2, range ([3]; 150 mg single oral dose): 6.10 to 8.51 h; tmax, median ([3]; 150 mg single oral dose): 2.00 h; tmax, range ([3]; 150 mg single oral dose): 1.00 to 4.00 h; AUC infinite/dose ([3]; 175 mg single oral dose): 34.02; AUClast, mean (SD) ([3]; 175 mg single oral dose): 5754.94 (1013.23) hr*ng/ml; AUClast, range ([3]; 175 mg single oral dose): 4681.45 to 7356.86 ng·h/mL; AUC∞, mean (SD) ([3]; 175 mg single oral dose): 5954.09 (1047.00) hr*ng/ml; AUC∞, range ([3]; 175 mg single oral dose): 4820.27 to 7488.93 ng·h/mL; Cmax, mean (SD) ([3]; 175 mg single oral dose): 660.63 (167.66) ng/ml; Cmax, range ([3]; 175 mg single oral dose): 451.00 to 893.00 ng/mL; Cmax/dose ([3]; 175 mg single oral dose): 3.78; t1/2, mean (SD) ([3]; 175 mg single oral dose): 7.48 (0.87) h; t1/2, range ([3]; 175 mg single oral dose): 5.91 to 8.83 h; tmax, median ([3]; 175 mg single oral dose): 2.01 h; tmax, range ([3]; 175 mg single oral dose): 1.02 to 4.00 h; AUC infinite/dose ([3]; 200 mg single oral dose): 33.61; AUClast, mean (SD) ([3]; 200 mg single oral dose): 6490.47 (1144.87) hr*ng/ml; AUClast, range ([3]; 200 mg single oral dose): 5120.43 to 8737.25 ng·h/mL; AUC∞, mean (SD) ([3]; 200 mg single oral dose): 6721.82 (1227.19) hr*ng/ml; AUC∞, range ([3]; 200 mg single oral dose): 5273.49 to 9126.15 ng·h/mL; Cmax, mean (SD) ([3]; 200 mg single oral dose): 656.00 (104.74) ng/ml; Cmax, range ([3]; 200 mg single oral dose): 491.00 to 795.00 ng/mL; Cmax/dose ([3]; 200 mg single oral dose): 3.28; t1/2, mean (SD) ([3]; 200 mg single oral dose): 7.35 (0.58) h; t1/2, range ([3]; 200 mg single oral dose): 6.72 to 8.33 h; tmax, median ([3]; 200 mg single oral dose): 3.00 h; tmax, range ([3]; 200 mg single oral dose): 1.00 to 4.00 h; Adaptive tracking, LSM CFB (healthy male subjects [4]; 3 mg single oral dose): 0.15%; Adaptive tracking, LSM CFB (healthy male subjects [4]; 10 mg single oral dose): 2.4%; Adaptive tracking, LSM CFB (healthy male subjects [4]; 25 mg single oral dose): 0.24%; Adaptive tracking, LSM CFB (healthy male subjects [4]; 50 mg single oral dose): 2.04%; Adaptive tracking, LSM CFB (healthy male subjects [4]; 75 mg single oral dose): 0.25%; Adaptive tracking, LSM CFB (healthy male subjects [4]; 100 mg single oral dose): 1.05%; Adaptive tracking, LSM CFB (healthy male subjects [4]; 125 mg single oral dose): 0.8%; Adaptive tracking, LSM CFB (healthy male subjects [4]; 150 mg single oral dose): 0.65%; Adaptive tracking, LSM CFB (healthy male subjects [4]; 175 mg single oral dose): 0.9%; Adaptive tracking, LSM CFB (healthy male subjects [4]; 200 mg single oral dose): 0.72%

From paper PMC9302689 (British Journal of Clinical Pharmacology, 2022)
